Consider one compound from ChEMBL document CHEMBL5030505, “Assessment of NR4A Ligands That Directly Bind and Modulate the Orphan Nuclear Receptor Nurr1” (J Med Chem, 2020).

What all share (type): cell-based
In data set [1] the test system is HEK293T. Put plainly: Modulation of Gal4-fused VP16 expressed in HEK293T cells co-transfected with UAS repoter gene assessed as decrease in luciferase activity at 1.55 to 15 uM incubated for 18 hrs by luciferase reporter gene assay. The settings on record: Human alphaherpesvirus 2, filed as modulator, dose 1.55-15 µM. The gist of the method: (§1)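 Constitutive control: cells transfected (Lipofectamine 2000) with Gal4-VP16 expression plasmid (2 μg) plus 5xUAS-luciferase reporter (2 μg), 18 h; replated 10,000 cells/well, 4 h; ligand or vehicle in quadruplicate for 18 h; luciferase read by Britelite Plus; signal as fold change over vehicle-treated cells. Mean ± s.e.m. (n=4); one-way ANOVA versus vehicle.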

The subject of data set [2] is PC-12. Put plainly: Cytotoxicity in rat PC-12 cells assessed as reduction in cell viability at 1.55 to 15 uM incubated for 18 hrs by Cell Titer-Glo assay. The settings on record: pc-12, 18 h, dose 1.55-15 µM. The essentials:
(§2)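 Cells seeded 1.5 million per 10-cm dish; next day replated at 10,000 cells/well in 384-well format, 4 h, then ligand or vehicle (water, ethanol or DMSO by ligand) added in quadruplicate for 18 h; viability read by CellTiter-Glo luminescence. Mean ± s.e.m. (n=4), generally 2 independent experiments; one-way ANOVA versus vehicle.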

The test system of data set [3] is SKNBE2. Kind of data set: Modulation of Gal4-fused VP16 expressed in SKNBE(2) cells co-transfected with UAS repoter gene assessed as decrease in luciferase activity at 1.55 to 15 uM incubated for 18 hrs by luciferase reporter gene assay. The settings on record: Human alphaherpesvirus 2, filed as modulator, dose 1.55-15 µM. The gist of the method: as §1
Data set [4] deals with Nuclear receptor subfamily 4 group A member 2 (Homo sapiens) (UniProt P43354). Kind of data set: Modulation of full length human Nurr1 expressed in PC-12 cells co-transfected with luciferase reporter plasmid harboring NBRE response element assessed as decrease in luciferase activity at 1.55 to 15 uM incubated for 18 hrs by luciferase reporter gene assay. The settings on record: filed as modulator, dose 1.55-15 µM. The essentials: (§3)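 Cells transfected (Lipofectamine 2000, 18 h) with full-length Nurr1 expression plasmid (2 μg) and 3xNBRE- or 3xNurRE-luciferase reporter (6 μg), no internal control normalisation; replated 10,000 cells/well, 4 h; ligand or vehicle in quadruplicate for 18 h; Britelite Plus luminescence as fold change over vehicle. Mean ± s.e.m. (n=4); one-way ANOVA versus vehicle.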

The test system of data set [5] is HEK-293T. Kind of data set: Cytotoxicity in human HEK293T cells assessed as reduction in cell viability at 1.55 to 15 uM incubated for 18 hrs by Cell Titer-Glo assay. The settings on record: dose 1.55-15 µM. The gist of the method:
as §2

The test system of data set [6] is PC-12. Kind of data set: Modulation of Gal4-fused VP16 expressed in PC12 cells co-transfected with UAS repoter gene assessed as decrease in luciferase activity at 1.55 to 15 uM incubated for 18 hrs by luciferase reporter gene assay. The conditions noted are these: Human alphaherpesvirus 2, filed as modulator, dose 1.55-15 µM. The essentials: as §1
For data set [7], the target named is Nuclear receptor subfamily 4 group A member 2 (Homo sapiens) (UniProt P43354). Put plainly: Modulation of full length human Nurr1 expressed in HEK293T cells co-transfected with luciferase reporter plasmid harboring NurRE response element assessed as decrease in luciferase activity at 1.55 to 15 uM incubated for 18 hrs by luciferase reporter gene assay. The settings on record: filed as modulator, dose 1.55-15 µM. The gist of the method: as §3

For data set [8] the target is unchanged. Kind of data set: Modulation of full length human Nurr1 expressed in […] cells co-transfected with luciferase reporter plasmid harboring NBRE response element assessed as decrease in luciferase activity at 1.55 to 15 uM incubated for 18 hrs by luciferase reporter gene assay. The settings on record: SKNBE2, filed as modulator, dose 1.55-15 µM. The gist of the method:
as §3

The target is the same in data set [9]. Kind of data set: Modulation of full length human Nurr1 expressed in HEK293T cells co-transfected with luciferase reporter plasmid harboring NBRE response element assessed as decrease in luciferase activity at 1.55 to 15 uM incubated for 18 hrs by luciferase reporter gene assay. The settings on record: filed as modulator, dose 1.55-15 µM. The gist of the method: as §3

Data set [10] has as its system SK-N-BE(2). Kind of data set: Cytotoxicity in human SKNBE2 cells assessed as reduction in cell viability at 1.55 to 15 uM incubated for 18 hrs by Cell Titer-Glo assay. The settings on record: dose 1.55-15 µM. The essentials: as §2
Data set [11] addresses Nuclear receptor subfamily 4 group A member 2 (Homo sapiens) (UniProt P43354). Kind of data set: Modulation of full length human Nurr1 expressed in […] cells co-transfected with luciferase reporter plasmid harboring NurRE response element assessed as decrease in luciferase activity at 1.55 to 15 uM incubated for 18 hrs by luciferase reporter gene assay. The conditions noted are these: SKNBE2, filed as modulator, dose 1.55-15 µM. The gist of the method:
as §3

Active and inactive are the calls of the source. The calls are words filed in the database; no cut-off is given here.

Sequence of Nuclear receptor subfamily 4 group A member 2 (Homo sapiens) (P43354 whole entry): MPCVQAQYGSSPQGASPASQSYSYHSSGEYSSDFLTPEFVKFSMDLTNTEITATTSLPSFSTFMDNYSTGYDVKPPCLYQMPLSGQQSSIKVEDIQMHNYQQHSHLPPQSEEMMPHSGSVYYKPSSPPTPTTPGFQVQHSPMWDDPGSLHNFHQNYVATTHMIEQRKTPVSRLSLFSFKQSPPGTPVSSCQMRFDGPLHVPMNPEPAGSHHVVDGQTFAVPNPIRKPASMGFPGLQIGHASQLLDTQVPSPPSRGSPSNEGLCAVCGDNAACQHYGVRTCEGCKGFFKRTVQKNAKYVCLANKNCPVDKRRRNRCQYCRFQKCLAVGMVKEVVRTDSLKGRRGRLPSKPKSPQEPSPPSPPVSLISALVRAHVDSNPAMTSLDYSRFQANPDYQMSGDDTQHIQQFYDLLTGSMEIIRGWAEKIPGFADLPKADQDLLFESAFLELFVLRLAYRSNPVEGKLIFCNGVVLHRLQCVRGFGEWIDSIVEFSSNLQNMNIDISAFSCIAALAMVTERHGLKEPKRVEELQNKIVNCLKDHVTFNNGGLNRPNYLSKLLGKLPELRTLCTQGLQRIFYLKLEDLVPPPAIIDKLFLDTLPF

`CC[C@@]1(O)C(=O)OCc2c1cc1n(c2=O)Cc2cc3ccccc3nc2-1` [CAMPTOTHECIN]: the result in data set [1], in data set [3], in data set [4], in [6], in [7] and in data set [8] was Active. The outcome in data set [9] and in [11] was Active. In addition, the Activity entry in data set [2], in data set [5] and in [10] was “Toxic” throughout.
